Measured values published in ChEMBL document CHEMBL4152388, “Structure-Activity Relationships in Metal-Binding Pharmacophores for Influenza Endonuclease” (J Med Chem, 2018).
The source made the active and inactive calls. The calls are words filed in the database; no cut-off is given here.

Key:
[1] = test system: Influenza A virus (A/California/04/2009(H1N1)); test: Inhibition of Influenza A (A/California/04/2009) (H1N1) clinical isolate N-terminal truncated PA endonuclease at 500 nM using 5'-FAM/3-TAMRA quencer labeled 17-mer ssDNA-oligo as substrate measured over 45 mins by FRET assay relative to control
[2] = target: T1, Arginase-1 (Homo sapiens) (UniProt P05089); test: Inhibition of full length human arginase 1 expressed in Escherichia coli BL21(DE3) at 200 uM using unlabeled L-arginine/L-[guanidino-14C]arginine as substrate after 5 mins by liquid scintillation counting method relative to control
T1 sequence (whole entry): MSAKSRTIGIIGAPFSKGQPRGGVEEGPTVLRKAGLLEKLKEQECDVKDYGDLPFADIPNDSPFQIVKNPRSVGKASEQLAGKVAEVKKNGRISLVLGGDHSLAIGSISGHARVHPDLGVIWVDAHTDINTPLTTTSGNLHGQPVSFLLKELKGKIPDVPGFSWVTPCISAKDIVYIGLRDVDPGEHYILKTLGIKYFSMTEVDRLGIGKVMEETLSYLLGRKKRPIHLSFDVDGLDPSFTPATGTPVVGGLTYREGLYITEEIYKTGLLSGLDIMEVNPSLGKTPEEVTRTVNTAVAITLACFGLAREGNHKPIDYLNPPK
Summary of the method: (§1)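 Single-concentration cross-inhibition screen, final inhibitor 200 μM, percent inhibition relative to positive and negative controls; run per literature protocols (Arg1, MetAP1 Mn2+ isoform, NDM-1).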

Bacteria = test: Inhibition of bacterial NDM1 at 200 uM using chromacef as substrate preincubated for 10 mins followed by substrate addition; summary of the method: as §1
[3] = target: Human immunodeficiency virus type 1 integrase (Human immunodeficiency virus 1) (UniProt Q7ZJM1); test: Inhibition of recombinant HIV1 integrase 3'-processing activity at 200 uM using 5'-end [32P]-labeled oligonucleotide substrate after 60 mins by densitometric analysis relative to control
Sequence of Human immunodeficiency virus type 1 integrase (Human immunodeficiency virus 1) (Q7ZJM1 as listed by the source): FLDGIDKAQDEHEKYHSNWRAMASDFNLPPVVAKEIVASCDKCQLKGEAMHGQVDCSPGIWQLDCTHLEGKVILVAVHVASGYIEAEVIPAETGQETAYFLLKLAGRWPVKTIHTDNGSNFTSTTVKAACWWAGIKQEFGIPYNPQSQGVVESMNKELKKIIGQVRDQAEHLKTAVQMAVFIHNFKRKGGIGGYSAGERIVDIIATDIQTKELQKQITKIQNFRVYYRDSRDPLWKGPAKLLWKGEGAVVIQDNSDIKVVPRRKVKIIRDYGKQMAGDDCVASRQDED

[4] = target: Human immunodeficiency virus type 1 integrase (Human immunodeficiency virus 1) (UniProt Q7ZJM1); test: Inhibition of recombinant HIV1 integrase strand transfer activity at 200 uM using 5'-end [32P]-labeled oligonucleotide substrate after 60 mins by densitometric analysis relative to control
[5] = target: Carbonic anhydrase 2 (Homo sapiens) (UniProt P00918); test: Inhibition of human carbonic anhydrase 2 at 200 uM using p-nitrophenyl acetate as substrate preincubated for 15 mins followed by substrate addition and measured every 1 min for 20 mins
Summary of the method: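 Single-point screen at 200 μM, percent inhibition relative to positive and negative controls, following literature protocols.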

[6] = target: 72 kDa type IV collagenase (Homo sapiens) (UniProt P08253); test: Inhibition of recombinant human MMP2 at 200 uM using Mca-Pro-Leu-Gly-Leu-Dpa-Ala-Arg-NH2.AcOH as substrate preincubated for 30 mins followed by substrate addition and measured every min for 20 mins by fluorescence assay
Sequence of 72 kDa type IV collagenase (Homo sapiens) (P08253 110-660 limits assumed): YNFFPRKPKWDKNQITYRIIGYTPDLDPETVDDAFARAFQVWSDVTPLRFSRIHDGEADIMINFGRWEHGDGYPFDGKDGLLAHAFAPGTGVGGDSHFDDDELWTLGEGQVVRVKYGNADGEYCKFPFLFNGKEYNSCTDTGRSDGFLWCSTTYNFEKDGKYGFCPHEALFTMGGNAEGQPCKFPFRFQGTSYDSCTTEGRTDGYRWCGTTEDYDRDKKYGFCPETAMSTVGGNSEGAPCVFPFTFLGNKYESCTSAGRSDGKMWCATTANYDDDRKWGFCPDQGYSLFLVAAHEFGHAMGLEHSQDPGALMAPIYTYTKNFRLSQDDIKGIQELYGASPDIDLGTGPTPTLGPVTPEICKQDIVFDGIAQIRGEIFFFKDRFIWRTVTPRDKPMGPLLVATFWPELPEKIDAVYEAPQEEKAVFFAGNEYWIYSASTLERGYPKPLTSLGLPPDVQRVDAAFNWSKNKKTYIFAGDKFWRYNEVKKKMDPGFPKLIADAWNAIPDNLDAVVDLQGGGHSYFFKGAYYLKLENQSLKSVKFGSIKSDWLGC

[7] = target: Lactoylglutathione lyase (Homo sapiens) (UniProt Q04760); test: Inhibition of human glyoxalase 1 at 200 uM relative to control
Sequence of Lactoylglutathione lyase (Homo sapiens) (Q04760 2-184 limits assumed): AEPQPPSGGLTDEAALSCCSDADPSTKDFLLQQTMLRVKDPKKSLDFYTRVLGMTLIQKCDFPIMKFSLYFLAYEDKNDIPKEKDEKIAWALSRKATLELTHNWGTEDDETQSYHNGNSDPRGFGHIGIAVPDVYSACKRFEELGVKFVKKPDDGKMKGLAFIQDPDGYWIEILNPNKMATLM

[8] = target: T2, Protein deacetylase HDAC6 (Homo sapiens) (UniProt Q9UBN7); test: Inhibition of N-terminal GST-tagged recombinant full length human HDAC6 expressed in baculovirus infected Sf9 insect cells at 200 uM using HDAC substrate 3 after 30 mins by fluorescence assay relative to control
T2 sequence (whole entry): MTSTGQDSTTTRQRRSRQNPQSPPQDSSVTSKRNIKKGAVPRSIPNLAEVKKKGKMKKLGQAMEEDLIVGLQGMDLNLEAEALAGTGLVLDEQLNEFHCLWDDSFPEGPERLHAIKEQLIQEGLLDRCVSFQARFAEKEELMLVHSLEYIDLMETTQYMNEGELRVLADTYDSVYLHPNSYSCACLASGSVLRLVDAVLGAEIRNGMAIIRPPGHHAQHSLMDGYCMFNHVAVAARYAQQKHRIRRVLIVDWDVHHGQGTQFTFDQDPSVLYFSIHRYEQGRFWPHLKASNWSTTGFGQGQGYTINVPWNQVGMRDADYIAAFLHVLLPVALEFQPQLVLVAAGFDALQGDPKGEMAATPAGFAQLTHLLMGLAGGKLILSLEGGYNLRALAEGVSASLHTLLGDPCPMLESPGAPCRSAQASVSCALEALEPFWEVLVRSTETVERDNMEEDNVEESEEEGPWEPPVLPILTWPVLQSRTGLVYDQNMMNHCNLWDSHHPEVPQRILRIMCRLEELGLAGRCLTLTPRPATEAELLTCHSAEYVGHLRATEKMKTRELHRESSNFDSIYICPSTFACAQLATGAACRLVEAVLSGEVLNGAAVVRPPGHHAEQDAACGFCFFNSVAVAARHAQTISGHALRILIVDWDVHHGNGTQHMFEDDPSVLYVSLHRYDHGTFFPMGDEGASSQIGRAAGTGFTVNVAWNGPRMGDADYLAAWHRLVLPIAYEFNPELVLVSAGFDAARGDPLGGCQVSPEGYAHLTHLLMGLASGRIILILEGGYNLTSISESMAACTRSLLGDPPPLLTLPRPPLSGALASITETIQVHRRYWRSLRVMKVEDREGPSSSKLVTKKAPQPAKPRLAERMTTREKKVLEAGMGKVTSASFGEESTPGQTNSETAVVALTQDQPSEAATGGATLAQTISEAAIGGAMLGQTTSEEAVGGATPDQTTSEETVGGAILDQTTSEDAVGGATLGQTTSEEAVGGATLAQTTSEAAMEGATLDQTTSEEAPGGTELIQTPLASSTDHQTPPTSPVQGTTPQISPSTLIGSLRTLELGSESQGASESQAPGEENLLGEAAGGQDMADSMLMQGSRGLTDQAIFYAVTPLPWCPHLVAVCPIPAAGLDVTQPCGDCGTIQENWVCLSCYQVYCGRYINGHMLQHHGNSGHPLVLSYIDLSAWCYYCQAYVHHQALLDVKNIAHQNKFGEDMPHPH

[9] = test system: Influenza A virus (A/California/04/2009(H1N1)); test: Inhibition of Influenza A (A/California/04/2009) (H1N1) clinical isolate N-terminal truncated PA endonuclease at 500 nM using 5'-FAM/3-TAMRA quencer labeled 17-mer ssDNA-oligo as substrate measured over 45 mins in presence of up to 25 mM metal ions by FRET assay relative to control
[10] = Inhibition of Influenza A (A/California/04/2009) (H1N1) clinical isolate N-terminal truncated PA endonuclease using 5'-FAM/3-TAMRA quencer labeled 17-mer ssDNA-oligo as substrate measured over 45 mins by FRET assay; design: species or system Influenza A virus (A/California/04/2009(H1N1))
Summary of the method: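 Cleavage of a 5'-FAM/3'-TAMRA 17-mer ssDNA substrate (200 nM) by influenza PA endonuclease (4 nM) in 20 mM Tris, 150 mM NaCl, 2 mM MnCl2, 10 mM β-mercaptoethanol, 0.2% Triton-X100, pH 8.0.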

| SMILES | inhibition [1] | inhibition [2] | inhibition (Bacteria) | also measured |
| --- | --- | --- | --- | --- |
| Cc1cc(=O)c(O)c(-c2ncco2)o1 | 88% | 0% | 8% | – |
| O=c1c(O)ccccc1O | 95% | 92% | 92% | – |
| CNC(=O)c1cc(C)[nH]c(=O)c1O | 7% | 5% | 8% | – |
| O=C(O)c1ccc2cccnc2c1O | 67% | 22% | 10% | – |
| Cc1cc(=O)c(O)c(C(=O)O)o1 | 96% | 8% | 12 to 13% | inhibition [3]: inactive; inhibition [4]: 37%; inhibition [5]: inactive; inhibition [6]: 11%; inhibition [7]: 11%; inhibition [8]: inactive; inhibition [9]: Active |
| Nc1cccc(C(=O)O)c1O | 0% | 11% | 7% | – |
| O=C(O)c1occc(=O)c1O | 94% | 1% | 4% | – |
| Cc1cc(=O)c(O)c(C(=O)O)[nH]1 | 97% | 24% | 6% | inhibition [9]: Active |
| O=C(O)c1cccc(C(=O)O)n1 [DIPICOLINIC ACID] | – | – | – | IC50 [10]: > 500000 nM; pIC50 [10]: < 3.3 |
| Cc1cc(C(=O)O)c(O)c(=O)[nH]1 | 44% | 8% | 9% | – |
| N/C(=N\O)c1[nH]ccc(=O)c1O | 15% | 83% | 43% | – |
| Cc1cc(=O)c(O)c(C(=O)O)n1C | 21% | 2% | 1% | – |
| O=C(O)c1ccc2cccc(O)c2[n+]1[O-] | 5% | 16% | 87% | – |
| Cc1cc(=O)c(O)c(C(N)=O)o1 | 30% | 5% | 8% | – |
| Cc1occ(O)c(=O)c1C(=O)O | 21% | 5% | 15% | – |
| Oc1cccc(O)c1O [PYROGALLOL] | 21% | 49% | 63% | IC50 [10]: 1700 nM; pIC50 [10]: 5.8 |
| Cc1nc(-c2[nH]ccc(=O)c2O)no1 | 30% | 6% | 3% | – |
| Cc1cc(=O)c(O)c(C(=O)O)n1O | 81% | 12% | 22% | – |
| Cc1nc(C(=O)O)c(O)c(=O)[nH]1 | 28% | 0% | 3% | – |
| O=C1c2c(O)cccc2Cc2cccc(O)c21 | 18% | 41% | 6% | – |
| O=c1cc[nH]c(-c2nnn[nH]2)c1O | 96% | 7% | 99% | – |
| Cc1cc(=S)c(O)c(C(=O)O)o1 | 46% | 9% | 84% | – |
| O=C(O)c1cccc(O)c1O | 15% | 82% | 15% | – |
| Cc1cc(O)c(=O)c(O)cc1C(=O)O | 98% | 32% | 61% | – |
| O=C(O)c1cccc(=O)n1O | 9% | 2% | 25% | – |
| CNC(=O)c1oc(C)cc(=O)c1O | 22% | 8% | 6% | – |
